From ChEMBL document CHEMBL1136357, “2-arylaminothiazoles as high-affinity corticotropin-releasing factor 1 receptor (CRF1R) antagonists: synthesis, binding studies and behavioral efficacy” (Bioorg Med Chem Lett, 2003) come the findings set out here.

The structures appear in SMILES notation. Some results are limits rather than exact numbers.

Data set [1] addresses T1, Corticotropin-releasing factor receptor 1 (Homo sapiens, UniProt P34998).
T1 sequence (P34998 whole entry): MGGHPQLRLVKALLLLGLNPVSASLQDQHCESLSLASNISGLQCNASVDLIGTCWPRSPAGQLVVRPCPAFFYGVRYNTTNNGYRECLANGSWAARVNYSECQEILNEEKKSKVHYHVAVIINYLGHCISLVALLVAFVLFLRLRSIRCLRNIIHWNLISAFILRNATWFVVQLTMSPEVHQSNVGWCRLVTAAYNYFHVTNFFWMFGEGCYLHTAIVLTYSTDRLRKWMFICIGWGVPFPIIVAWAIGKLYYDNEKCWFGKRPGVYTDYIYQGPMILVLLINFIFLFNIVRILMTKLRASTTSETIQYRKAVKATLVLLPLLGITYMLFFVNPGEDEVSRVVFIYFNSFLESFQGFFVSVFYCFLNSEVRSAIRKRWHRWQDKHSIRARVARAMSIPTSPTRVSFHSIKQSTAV
Description: Binding affinity by displacement of [125I]Tyr-o-CRF from human corticotropin releasing factor receptor 1 expressed in IMR-32 human neuroblastoma cell. A general note: Displacement assays read how much labelled ligand stays bound in the presence of the test substance.

A short description of data set [2]: Half-life in rat after intravenous administration at 5 mg/kg concentration. The following applies: in vivo.
Data set [3] in a line: Half-life in rat after peroral administration at 10 mg/kg concentration. The following applies: in vivo. In kind it is ADME, organism-based. An outline of the steps: (§1)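 Rats were given the HCl salt at 10 mg/kg orally, and at 5 mg/kg intravenously in the same study. […] Half-life, clearance, volume of distribution and oral bioavailability (F) were derived from the same study.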

Data set [4] can be described thus: Plasma clearance in rat after intravenous administration at 5 mg/kg concentration.
Another data set has as its system IMR-32. In words: Compound was tested for its ability to inhibit CRF stimulatedcAMP production in IMR-32 cells. In kind it is functional, Homo sapiens.
Data set [5] in a line: Ratio in brain to that of rat plasma for 2 hr after peroral administration at 10 mg/kg. Format: ADME, organism-based. Set-up: dose 10 mg/kg, route oral. The following applies: po, read-out: B/P. In short, it runs like this: as §1
The nature of data set [6]: Oral bioavailability in rat after […]. In kind it is ADME, organism-based. To be noted: in vivo.
The nature of data set [7]: Plasma clearance in rat after peroral administration at 10 mg/kg concentration. Format: ADME, organism-based. An outline of the steps:
as §1

The test system of data set [8] is Rattus norvegicus. Description: Area under curve in rat plasma for 0-4 hr after peroral administration at 10 mg/kg. The following applies: in vivo, po.
Data set [9] concerns Rattus norvegicus. In words: Area under curve in rat plasma for 0-4 hr after peroral administration at 10 mg/kg. The following applies: in vivo, po. Format: ADME, organism-based. Set-up: time < 4 hr, dose 10 mg/kg, route oral. An outline of the steps:
as §1

Data set [10] concerns Rattus norvegicus. Description: Volume distribution in rat after peroral administration at 10 mg/kg. Format: ADME, organism-based. Also on record: dose 10 mg/kg, route oral. To be noted: in vivo, po. An outline of the steps:
as §1

A short description of data set [11]: Oral bioavailability in rat after peroral administration at 10 mg/kg. In kind it is ADME, organism-based. To be noted: in vivo. An outline of the steps: as §1
Data set [12] has as its system Rattus norvegicus. Description: Volume distribution in rat after intravenous administration at 5 mg/kg. To be noted: in vivo.
Data set [13] in a line: Ratio in brain to that of rat plasma for 2 hr after […]. To be noted: po, read-out: B/P. Format: ADME, organism-based. Set-up: route oral.

What is called Ki is the equilibrium dissociation constant of an inhibitor or competing ligand from its target. Read a high Ki as lower affinity. In turn, `CCCN(Cc1sc(Nc2ccc(OC)cc2OC)nc1C(F)(F)F)CC1CC1` displayed a Ki in [1] of 5100 nM. For orientation: half-life means the time in which the quantity being followed falls by half. A high value points to slow decline. Broadly, the clearance is the volume of plasma or blood freed of the substance per unit of time. The term Inhibition denotes the share of the control response that was lost under treatment. Lower therefore signals little suppression. By bioavailability is commonly meant dose-corrected exposure relative to a reference, in per cent. Lower therefore signals little systemic uptake. As a reminder, the CL/F is clearance divided by bioavailability, as obtained after extravascular dosing. For orientation: AUC means the area under the concentration-time curve, a measure of exposure. Regarding `CCCN(Cc1sc(Nc2c(Cl)cc(Cl)cc2Cl)nc1C(F)(F)F)CC1CC1`, the half-life in data set [2] and in data set [3] was 7.6 h throughout. The molecule also showed a clearance in [4] of 16 mL/min/kg. In the data set on IMR-32, this molecule displayed an Inhibition of 90%. For the same molecule, the Kp at 2 h in data set [5] and in [13] was 2 each time. The bioavailability in data set [6] and in [11] was 9% throughout. The molecule also showed a CL/F in data set [7] of 16 mL/min/kg. Besides, the AUC with Rattus norvegicus [8] and in the data set with Rattus norvegicus [9] was 1730 ng·h/mL in each case. For the same molecule, the Vd in the data set on Rattus norvegicus [10] and in the data set on Rattus norvegicus [12] was 1.1 L/kg throughout.

In [1], `CCCN(CCC)C(=O)c1sc(Nc2c(Cl)cc(Cl)cc2Cl)nc1C` came in with an inhibition constant Ki of 820 nM. `COCCN(CCOC)C(=O)c1sc(Nc2c(Cl)cc(Cl)cc2Cl)nc1C` had a Ki in data set [1] of 51000 nM. In turn, `CCCN(CC1CC1)C(=O)c1sc(Nc2c(Cl)cc(Cl)cc2Cl)nc1C` yielded a Ki in data set [1] of 360 nM. The same measure, in the same setting: next, `CCCN(Cc1sc(Nc2c(C)cc(Cl)cc2Cl)nc1C(F)(F)F)CC1CC1`: 16 nM. Same read-out and setting: the same measure for `CCCN(Cc1sc(Nc2c(C)cc(C)cc2C)nc1C(F)(F)F)CC1CC1`: 60 nM; for `CCN(CCOC)C(=O)c1sc(Nc2c(Cl)cc(Cl)cc2Cl)nc1C`: 16000 nM.

In [1], `CCCN(CC1CC1)C(=O)c1sc(Nc2c(Cl)cc(Cl)cc2Cl)nc1CC` registered a Ki of 11000 nM.

Regarding `CCCN(Cc1sc(N(C)c2c(C)cc(C)cc2Cl)nc1C(F)(F)F)CC1CC1`, the Ki in [1] worked out at 100 nM. In data set [1], `CCCN(Cc1sc(Nc2c(C)cc(C)cc2Cl)nc1C(F)(F)F)CC1CC1` showed a Ki of 23 nM. Regarding `CCCN(Cc1sc(Nc2c(Cl)cc(C(F)(F)F)cc2Cl)nc1C(F)(F)F)CC1CC1`, the Ki in data set [1] came to 28 nM. The molecule `CCCN(Cc1sc(Nc2ccc(C(C)C)cc2Br)nc1C(F)(F)F)CC1CC1` showed a Ki in data set [1] of 2900 nM. Against the preceding molecule, the Ki is about 100-fold higher. `CCCN(CC1CC1)C(=O)c1sc(Nc2c(Cl)cc(Cl)cc2Cl)nc1C(F)(F)F` came in with a Ki in data set [1] of 31000 nM. On to `CCCN(Cc1sc(Nc2c(Br)cc(C)cc2Br)nc1C(F)(F)F)CC1CC1`, for which the Ki in [1] came out at 28 nM.

`CCCN(Cc1sc(N(CC)c2ccc(C(C)C)cc2Br)nc1C(F)(F)F)CC1CC1` displayed a Ki in [1] of 56 nM. This Ki is about 2-fold higher than that of the molecule before. As for `CCN(CC)C(=O)c1sc(Nc2c(Cl)cc(Cl)cc2Cl)nc1C`, the Ki in data set [1] is 5000 nM.

In data set [1], `CCCN(Cc1sc(N(CC)c2c(C)cc(C)cc2Cl)nc1C(F)(F)F)CC1CC1` returned a Ki of 67 nM. This Ki is about 75-fold lower than that of the molecule before. Take `CCCN(Cc1sc(Nc2c(C)cc(C)cc2Br)nc1C(F)(F)F)CC1CC1`: the affinity in [1], expressed as Ki, was 21 nM. The same measure, in the same setting: next, `CCCN(Cc1sc(Nc2c(C)cc(Cl)cc2C)nc1C(F)(F)F)CC1CC1`: 73 nM; `CCCN(Cc1sc(Nc2c(CC)cccc2CC)nc1C(F)(F)F)CC1CC1`: above 40000 nM. On the same count and under the same terms, the same measure for `CCCN(Cc1sc(Nc2c(Br)cc(Br)cc2Br)nc1C(F)(F)F)CC1CC1`: 7.8 nM.

In turn, `CCCN(CC1CC1)c1nc(C)nc(Nc2c(Cl)cc(Cl)cc2Cl)c1Cl` registered a Ki in [1] of 20 nM.
